An excerpt weighted towards active compounds, which were near 3.8% of everything screened.
DENV2 CPE = DENV2-induced cell death inhibition; CPE inhibition, % at 9.99 µM; DENV2-infected cells, cytopathic effect rescue, plate reader; 350,000 tested, 1.7% active; in the data active = CPE inhibition above about 20%, passing the limit was not always enough; inconclusive = no clear call, values can overlap the other calls; tested in BHK-21 cells
ARNT-TACC3 inh = disrupts binding between human ARNT and TACC3; Q9Y6A5; inhibition, % at 9.99 µM; AlphaScreen His-ARNT PAS-B/GST-TACC3 binding, luminescence; TACC3 fragment carries E629A point mutation; AID 623870; 390,000 tested, 0.66% active;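 active = mean inhibition of replicates at least 50% and at least half of replicates each reaching 50%; inconclusive = half or more replicates reach 50% but mean below 50%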
Xi reactivation = reactivates the inactive X chromosome in mouse fibroblasts; XiGFP mouse fibroblasts, % GFP-positive cells imaging, 3 d; cells co-treated with 5-aza-dC sensitizer; scaled so ellipticine positive control = 100%; activation, % at 7.58 µM; 360,000 tested, 0.055% active;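 active = mean normalized replicate activation at least 10% and every replicate at or above 10%; inconclusive = only one of the two criteria met; inactive = mean below 10% and not all replicates reach 10%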
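material = 68-5-11 XiGFP fibroblast line | medium = DMEM plus 5-aza-dC sensitizer | schedule = 3 days compound exposure | benchmarks = positive control ellipticine, 6 µM final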
FGF22 binding = shifts melting point of recombinant human FGF22. recombinant FGF22 thermal shift, SYPRO orange fluorescence; percent of sucrose octasulfate shift, DMSO zero. activity (Tm shift, normalised), % at 9.99 µM. 340,000 tested, 1.5% active;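 active = mean Tm shift, scaled 0 neutral to 100 positive control, at about 1.3% or above, every replicate too, limit read from the data; inconclusive = no clear call, values can overlap the other calls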
Target sequence (Q9HCT0 whole entry, looked up): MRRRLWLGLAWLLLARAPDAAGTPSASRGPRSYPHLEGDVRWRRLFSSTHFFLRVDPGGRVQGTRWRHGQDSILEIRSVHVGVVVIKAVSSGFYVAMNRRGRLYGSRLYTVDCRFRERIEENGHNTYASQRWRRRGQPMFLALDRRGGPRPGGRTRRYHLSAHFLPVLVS
SIRT5 inh = blocks human SIRT5 desuccinylation of peptide; Q9NXA8; Purified SirT5, succinyl-peptide AMC, trypsin-coupled fluorescence; inhibition, % at 15 µM; 330,000 tested, 1.1% active; AID 652115; in the data active = inhibition above about 15%; inconclusive = no clear call, values can overlap the other calls
Target sequence (Q9NXA8 whole entry, looked up): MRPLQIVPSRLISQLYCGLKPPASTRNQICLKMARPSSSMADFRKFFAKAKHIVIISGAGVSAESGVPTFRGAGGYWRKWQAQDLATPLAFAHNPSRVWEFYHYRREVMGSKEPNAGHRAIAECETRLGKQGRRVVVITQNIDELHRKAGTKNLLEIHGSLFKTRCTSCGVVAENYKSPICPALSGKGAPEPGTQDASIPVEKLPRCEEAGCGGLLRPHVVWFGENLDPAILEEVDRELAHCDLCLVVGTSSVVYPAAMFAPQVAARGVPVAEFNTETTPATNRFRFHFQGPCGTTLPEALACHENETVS
FN deposit inh = fibronectin deposition inhibition; AH1F fibroblasts, Alexa488-fibronectin deposition fluorescence, overnight; inhibition, % at 12.6 µM; 350,000 tested, 0.086% active;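 active = mean inhibition across replicates of 30% or more, regardless of how many single replicates reach that level; inconclusive = mean under 30% yet at least half of replicates reach 30%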
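test system = AH1F fibroblasts assembling fluorescent fibronectin matrix | quantity = 10000 AH1F cells per well | buffer or medium = DMEM plus 2% serum, read in PBS | doses = single dose, pinned | incubation = 1 h cell attachment, overnight exposure to compound and label | detection = fluorescence at 485 nm excitation, 525 nm emission | read-out basis = inhibition from reduced deposited-fibronectin fluorescence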
Large screens that a line does not name were inactive.

COc1ccc(-c2ccc(NCCN3CCOCC3)nn2)cc1OC	SIRT5 inh 16
CCCC(=O)Nc1ccc2c(c1)C(=O)N(C)C[C@@H](OC)[C@@H](C)CN(C(=O)CC)[C@@H](C)CO2	none (no result: DENV2 CPE, ARNT-TACC3 inh, FGF22 binding, SIRT5 inh)
C[C@H]1CN([C@@H](C)CO)S(=O)(=O)c2ccc(C#CC(C)(C)O)cc2O[C@H]1CN(C)Cc1ccncc1	none
C[C@@H]1CN([C@@H](C)CO)C(=O)c2cccc(NC(=O)CCCCCC(=O)Nc3ccccc3N)c2O[C@H]1CN(C)Cc1ccc(-c2ccccc2)cc1	SIRT5 inh 18.3 (no result: ARNT-TACC3 inh)
COc1cc(/C=N/NC(=O)c2nonc2N)cc(OC)c1OC	SIRT5 inh 18
CCOC(=O)N/N=C/c1c(F)c(F)c(F)c(F)c1F	FGF22 binding 44.4
O=C(COC(=O)c1cccnc1Cl)c1ccc2c(c1)OCCO2	none
Cc1cc2c(cc1S(=O)(=O)N1CCN(c3ccccc3)CC1)OCC(=O)N2	none
O=c1nc2cccc3c2=c(/c1=C(\O)c1ccccc1)c1ccccc1c3=O	FGF22 binding 43.8
C/C=C/c1ccc([C@@H]2[C@H](CO)N(C(=O)CC3CC3)C23CN(S(C)(=O)=O)C3)cc1	none (no result: ARNT-TACC3 inh, FN deposit inh)
CO[C@H]1CN(C)C(=O)c2cc(NC(=O)c3nc4ccccc4s3)ccc2OC[C@@H](C)N(Cc2cncnc2)C[C@@H]1C	none
O=C(O)C[C@H]1C[C@@H]2c3cc(NC(=O)NC4CCCC4)ccc3O[C@@H]2[C@@H](CO)O1	none
C/C=C/c1ccc([C@H]2[C@@H](CO)N(CCC(F)(F)F)C23CN(C(=O)CC2CC2)C3)cc1	DENV2 CPE 65 (no result: ARNT-TACC3 inh)
C[C@@H]1CN([C@H](C)CO)C(=O)Cc2cc(NC(=O)Nc3ccc4c(c3)OCO4)ccc2O[C@H]1CN(C)C(=O)Nc1ccccc1	none (no result: SIRT5 inh, FN deposit inh)
CCCNC(=O)C[C@H]1CC[C@@H]2[C@@H](COc3ccc(NC(=O)Nc4cccc(C)c4)cc3C(=O)N2C)O1	none
C[C@@H]1CN([C@H](C)CO)C(=O)Cc2cc(NC(=O)Cc3ccccc3)ccc2O[C@@H]1CN(C)C(=O)Nc1ccc2c(c1)OCO2	DENV2 CPE 28 (no result: FN deposit inh)
CCCC#Cc1ccc([C@@H]2[C@@H](CO)N3C(=O)CN(C(=O)c4cccnc4)C[C@H]23)cc1	none (no result: ARNT-TACC3 inh, FGF22 binding)
CCCCC(=O)Nc1ccc2c(c1)nc(CCNC(=O)c1ccco1)n2C	SIRT5 inh 23
COc1ccc2c3c(n(C)c2c1)[C@H](CO)N(C(=O)C1CCC1)CC31CN(Cc2cccc(F)c2)C1	DENV2 CPE 22 (no result: ARNT-TACC3 inh, FN deposit inh)
O=C(NNC(=O)c1cccs1)c1ccncc1	SIRT5 inh 21.8
Cc1ccc(NC(=S)Nc2cccc3cnccc23)cc1	DENV2 CPE 71.9
Cc1cc(N/N=C/c2ccc(Cl)cc2)nc(NCc2ccccc2)n1	FGF22 binding 1.6
Cc1ccccc1-c1nc(CS(=O)(=O)CC(=O)NCCCN2CCCC2)c(C)o1	SIRT5 inh 17
O=C(C[C@@H]1C=C[C@H](NS(=O)(=O)c2ccccc2)[C@H](CO)O1)NCc1ccncn1	none (no result: ARNT-TACC3 inh, FN deposit inh)
COc1ccc(NC(=O)N(C)C[C@@H]2Oc3ccc(NC(=O)Cn4cnnn4)cc3CC(=O)N([C@@H](C)CO)C[C@@H]2C)cc1	none (no result: FN deposit inh)
COCC(=O)Nc1ccc2c(c1)C(=O)N(C)[C@H]1CC[C@H](CC(=O)NCc3ccccc3Cl)O[C@H]1CO2	none (no result: SIRT5 inh)
CO[C@H]1CN(C)C(=O)c2ccc(NC(=O)NC(C)C)cc2OC[C@@H](C)N(CCC(F)(F)F)C[C@H]1C	none

Source: PubChem BioAssay (Broad Institute)
